The values that follow come from ChEMBL document CHEMBL3808346, “Optimization of the phenylurea moiety in a phosphoinositide 3-kinase (PI3K) inhibitor to improve water solubility and the PK profile by introducing a solubilizing group and ortho substituents” (Bioorg Med Chem, 2016).

A short description of series [1]: Solubility of compound in FaSSIF at pH 6.5 by HPLC-UV analysis. The series is classed as physicochemical. In a few lines: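 A 4-mM or 1-mM DMSO stock was freeze-dried and the residue taken up in FaSSIF (pH 6.5: sodium taurocholate, lecithin, KH2PO4, KCl, NaOH). Sonicated 10 min, shaken 2 h, centrifuged 10 min at 3000 rpm and filtered. Filtrate measured by HPLC-UV against each compound's calibration curve.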

Series [2] has as its target PI3-kinase p110-alpha/p85-alpha (Homo sapiens, UniProt P42336). As to the kind of experiment: Inhibition of human PI3K p110alpha/p85alpha expressed in baculovirus preincubated for 20 mins followed by addition of phosphorylate phosphatidylinositol-4,5-bisphosphate as substrate and ATP measured after 15 mins by AlphaScreen competition assay. Put shortly: (§1)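 Purified baculovirus-expressed human p110/p85α preincubated with compound 20 min at room temperature. Then 4 µM PI(4,5)P2 and 10 µM ATP (5 mM Hepes pH 7.5, 2.5 mM MgCl2) added for 15 min at 37 °C. PIP3 product detected by AlphaScreen competition using GST-GRP1, biotin-PIP3 and anti-GST acceptor/streptavidin donor beads, 1 h at room temperature.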

Series [3] can be described thus: Cmax in Balb/c nude mouse at 50 mg/kg, po measured after 24 hrs by LC-MS/MS analysis. Type of series: ADME, organism-based. Set-up: dose 50 mg/kg, route oral. The conditions noted are these: in vivo. In a few lines:
(§2)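 Female BALB/c-nu mice, n=2 per group, single oral dose of 50 mg/kg given as a solution in 10% DMSO, 10% Cremophor EL, 15% PEG400, 15% HPCD. Heparinized blood drawn at 0.25, 2, 4, 7 and 24 h; plasma stored at –80 °C. Plasma levels by LC–MS/MS; parameters by non-compartmental analysis.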

Series [4] in a line: AUC in Balb/c nude mouse at 50 mg/kg, po measured after 24 hrs by LC-MS/MS analysis. The series is classed as ADME, organism-based. On the set-up: dose 50 mg/kg, time < 24 hr, route oral. The conditions noted are these: in vivo. In a few lines: as §2
The nature of series [5]: Antiproliferative activity against PTEN negative human PC3 cells measured after 96 hrs by CCK-8 assay. Conditions: PC-3, 96 h. The series is classed as functional, cell-based. Put shortly: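 PC-3 prostate cells (ATCC) exposed to a range of compound concentrations for 96 hours; growth inhibition read with Cell Counting Kit-8.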
The target of a further series is PI3K p110 beta/p85 alpha (Homo sapiens, UniProt P42338). As to the kind of experiment: Inhibition of human PI3K p110beta/p85alpha expressed in baculovirus preincubated for 20 mins followed by addition of phosphorylate phosphatidylinositol-4,5-bisphosphate as substrate and ATP measured after 15 mins by AlphaScreen competition assay. In a few lines:
as §1
A general note: Bead proximity is the source of the signal in Alpha formats.

Series [6] can be described thus: Metabolic stability in human liver microsomes assessed as clearance. The series is classed as ADME. Conditions: read-out: CLH.
Series [7] can be described thus: Metabolic stability in mouse liver microsomes assessed as clearance. The series is classed as ADME. Conditions: read-out: CLH.
Series [8] in a line: Permeability of compound by PAMPA method. The series is classed as ADME. Conditions: read-out: permeability.
Series [9] can be described thus: Antitumor activity PTEN negative human PC3 cells xenografted into nude mouse assessed as tumor growth inhibition at 6.25 mg/kg, qd administered orally for 11 days. Conditions: PC-3, po, 264 h, read-out: TGI. Type of series: functional. Put shortly:
(§3)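 PC-3 grown as subcutaneous tumors in nude mice; dosing began (day 0) at about 130 mm3. Four mice per group, randomized to vehicle or drug by oral sonde once daily on days 0–10; vehicle 10% DMSO, 10% Cremophor EL, 15% PEG400, 15% HPCD. TV = (L W²)/2; TGI = [1 − (T − T0)/(C − C0)] × 100; body weight as W/W0 × 100.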

The next series relates to Mus musculus. The experiment in a line: Toxicity in nude mouse xenografted with PTEN negative human PC3 cells assessed as body weight loss. The conditions noted are these: in vivo. The series is classed as organism-based, PC-3. Put shortly: as §3
(A xenograft is tissue or cells of one species grown in another, often human tumour cells in immunodeficient mice.)

Converted amounts (≈) assume the structure as drawn. Some results are limits rather than exact numbers.

Chain of PI3-kinase p110-alpha/p85-alpha (P27986 whole entry): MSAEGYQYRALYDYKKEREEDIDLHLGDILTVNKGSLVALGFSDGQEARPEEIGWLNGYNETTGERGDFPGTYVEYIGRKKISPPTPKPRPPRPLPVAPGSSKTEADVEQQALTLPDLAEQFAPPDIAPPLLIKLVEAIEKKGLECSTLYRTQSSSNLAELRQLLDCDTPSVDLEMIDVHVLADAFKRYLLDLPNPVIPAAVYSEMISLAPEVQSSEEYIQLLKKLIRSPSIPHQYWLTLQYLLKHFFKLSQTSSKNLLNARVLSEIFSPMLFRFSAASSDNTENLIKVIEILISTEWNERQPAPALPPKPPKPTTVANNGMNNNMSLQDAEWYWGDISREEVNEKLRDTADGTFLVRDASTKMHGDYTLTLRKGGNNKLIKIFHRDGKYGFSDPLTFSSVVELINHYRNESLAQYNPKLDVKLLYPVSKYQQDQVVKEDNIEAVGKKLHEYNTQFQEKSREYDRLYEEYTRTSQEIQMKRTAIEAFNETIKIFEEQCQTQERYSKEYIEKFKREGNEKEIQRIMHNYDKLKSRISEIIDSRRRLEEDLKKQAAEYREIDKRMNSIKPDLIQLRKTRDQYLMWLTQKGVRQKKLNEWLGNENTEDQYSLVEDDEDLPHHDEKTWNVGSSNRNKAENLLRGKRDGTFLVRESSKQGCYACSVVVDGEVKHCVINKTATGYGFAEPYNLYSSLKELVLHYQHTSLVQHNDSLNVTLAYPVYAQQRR
Chain of PI3-kinase p110-alpha/p85-alpha (P42336 whole entry): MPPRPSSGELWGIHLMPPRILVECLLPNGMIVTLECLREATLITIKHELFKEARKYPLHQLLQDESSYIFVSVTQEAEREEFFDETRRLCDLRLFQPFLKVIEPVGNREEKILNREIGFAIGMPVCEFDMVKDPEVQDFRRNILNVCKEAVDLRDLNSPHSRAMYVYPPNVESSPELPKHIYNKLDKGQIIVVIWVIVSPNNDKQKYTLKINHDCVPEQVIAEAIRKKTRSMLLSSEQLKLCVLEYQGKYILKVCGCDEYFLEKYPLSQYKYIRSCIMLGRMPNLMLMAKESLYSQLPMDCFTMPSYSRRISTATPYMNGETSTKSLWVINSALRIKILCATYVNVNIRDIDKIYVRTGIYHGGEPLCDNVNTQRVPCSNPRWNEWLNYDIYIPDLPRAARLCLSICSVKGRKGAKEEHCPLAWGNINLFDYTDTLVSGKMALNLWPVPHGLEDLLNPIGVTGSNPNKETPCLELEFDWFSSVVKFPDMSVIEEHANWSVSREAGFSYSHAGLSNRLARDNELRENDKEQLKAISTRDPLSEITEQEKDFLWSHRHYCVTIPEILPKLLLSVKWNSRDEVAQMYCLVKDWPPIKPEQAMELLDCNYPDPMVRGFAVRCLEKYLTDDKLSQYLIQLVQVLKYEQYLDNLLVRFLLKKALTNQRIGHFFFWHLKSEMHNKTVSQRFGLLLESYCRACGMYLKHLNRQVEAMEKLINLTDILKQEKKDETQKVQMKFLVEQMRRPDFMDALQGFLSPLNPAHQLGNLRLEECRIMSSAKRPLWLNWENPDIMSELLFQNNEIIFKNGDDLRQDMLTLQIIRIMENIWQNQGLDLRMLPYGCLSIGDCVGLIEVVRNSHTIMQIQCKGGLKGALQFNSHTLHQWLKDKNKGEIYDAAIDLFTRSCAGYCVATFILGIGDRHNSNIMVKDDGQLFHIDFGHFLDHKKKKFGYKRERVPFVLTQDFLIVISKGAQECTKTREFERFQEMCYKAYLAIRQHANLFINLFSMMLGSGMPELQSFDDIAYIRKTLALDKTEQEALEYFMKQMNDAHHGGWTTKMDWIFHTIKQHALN
Chain of PI3K p110 beta/p85 alpha (P27986 whole entry): as the sequence (P27986 whole entry) above
Chain of PI3K p110 beta/p85 alpha (P42338 whole entry): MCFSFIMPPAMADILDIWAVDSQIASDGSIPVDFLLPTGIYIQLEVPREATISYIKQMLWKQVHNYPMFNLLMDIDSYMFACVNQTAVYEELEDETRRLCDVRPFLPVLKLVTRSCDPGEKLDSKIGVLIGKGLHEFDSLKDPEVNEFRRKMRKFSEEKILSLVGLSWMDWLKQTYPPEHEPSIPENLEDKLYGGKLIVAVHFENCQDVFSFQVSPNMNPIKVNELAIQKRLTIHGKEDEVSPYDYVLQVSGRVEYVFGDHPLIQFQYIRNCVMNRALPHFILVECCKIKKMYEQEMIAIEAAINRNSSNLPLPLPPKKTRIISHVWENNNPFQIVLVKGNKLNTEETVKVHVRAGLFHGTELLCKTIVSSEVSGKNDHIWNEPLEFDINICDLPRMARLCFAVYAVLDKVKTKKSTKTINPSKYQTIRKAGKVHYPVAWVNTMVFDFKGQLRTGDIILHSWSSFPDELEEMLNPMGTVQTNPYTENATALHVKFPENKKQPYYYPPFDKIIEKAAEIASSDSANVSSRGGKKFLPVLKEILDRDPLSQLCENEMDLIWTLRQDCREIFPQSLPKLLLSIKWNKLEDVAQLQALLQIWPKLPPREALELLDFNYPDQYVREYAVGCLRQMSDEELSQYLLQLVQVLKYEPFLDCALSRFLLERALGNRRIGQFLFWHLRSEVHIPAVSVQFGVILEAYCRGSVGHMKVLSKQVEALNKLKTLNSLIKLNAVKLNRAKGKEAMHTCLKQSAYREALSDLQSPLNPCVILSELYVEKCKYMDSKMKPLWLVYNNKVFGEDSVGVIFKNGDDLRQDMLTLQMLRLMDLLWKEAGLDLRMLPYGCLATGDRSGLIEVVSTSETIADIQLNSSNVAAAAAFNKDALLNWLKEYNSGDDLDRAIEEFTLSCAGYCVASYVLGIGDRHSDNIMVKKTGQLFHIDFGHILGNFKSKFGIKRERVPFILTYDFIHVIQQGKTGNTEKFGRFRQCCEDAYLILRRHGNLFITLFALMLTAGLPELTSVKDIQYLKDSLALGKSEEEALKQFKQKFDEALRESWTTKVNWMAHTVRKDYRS

Usually solubility stands for the concentration that dissolves in the medium under given conditions. Higher therefore signals a readily soluble substance. As to `Nc1ncc(-c2nc(N3CCOCC3)nc3c2CCN3c2cccnc2)cn1`, the solubility in series [1] was under 12 µg/mL.

One may read the IC50 as the concentration that inhibits the measured activity by half. Regarding `Cc1ccccc1NC(=O)N1CCc2c(-c3cnc(N)nc3)nc(N3CCOCC3)nc21`, the IC50 in series [2] was 52 nM. The compound also came in with a solubility in series [1] of under 14 µg/mL.

A word on the Cmax: it is the highest concentration seen after dosing. By AUC is commonly meant the area under the concentration-time curve, a measure of exposure. Regarding `Nc1ncc(-c2nc(N3CCOCC3)nc3c2CCN3C(=O)Nc2ccccc2)cn1`, in [3], the maximum concentration (Cmax) amounted to 104 ng/mL. Moreover, in series [4], the area under the curve (AUC) at 24 h was 437 ng·h/mL. The solubility in [1] was under 3 µg/mL.

With `CCN1CCN(c2cc(F)c(NC(=O)N3CCc4c(-c5cnc(N)nc5)nc(N5CCOCC5)nc43)c(F)c2)CC1`, in [3], the highest concentration (Cmax) was 460 ng/mL. For the same compound, the concentration for half-maximal inhibition (IC50) turned out to be 58 nM in series [5] and 7 nM at PI3K p110 beta/p85 alpha. Further, the microsomal CLint is 2.2 µL/min/mg in [6] and 7.6 µL/min/mg in series [7]. Also, the Papp in [8] was 1.1 ×10⁻⁶ cm/s. In series [9], the inhibition in vivo at 6.25 mg/kg amounted to 82%. Further, the Activity result with Mus musculus is recorded as “Non-toxic”. In addition, the exposure (AUC) at 24 h in series [4] was 5680 ng·h/mL. The solubility in [1] amounted to 20 µg/mL (≈ 35.3 µM).

On to `CN(C(=O)N1CCc2c(-c3cnc(N)nc3)nc(N3CCOCC3)nc21)c1ccccc1`, for which, in [2], the IC50 worked out at 130 nM. For the same compound, the solubility in series [1] is under 3 µg/mL.

Regarding `CC(C)c1ccccc1NC(=O)N1CCc2c(-c3cnc(N)nc3)nc(N3CCOCC3)nc21`, in [2], the half-inhibitory concentration (IC50) worked out at 81 nM. Also, the concentration in solution in series [1] (solubility) was 13 µg/mL (≈ 28.2 µM).

Turning to `Cc1nc(N)ncc1-c1nc(N2CCOCC2)nc2c1CCN2c1cccnc1`, the IC50 in series [2] turned out to be 260 nM. The compound further registered a solubility in series [1] of 56 µg/mL (≈ 143 µM).

As to `CCc1ccccc1NC(=O)N1CCc2c(-c3cnc(N)nc3)nc(N3CCOCC3)nc21`, in [2], the IC50 stood at 64 nM.

In the case of `CCN1CCN(c2ccc(NC(=O)N3CCc4c(-c5cnc(N)nc5)nc(N5CCOCC5)nc43)c(C)c2)CC1`, it took 210 nM to reach half-maximal inhibition in [5] (IC50). The compound further registered a solubility in series [1] of 11 µg/mL (≈ 20.2 µM).

On to `CCN1CCN(C(=O)c2ccc(NC(=O)N3CCc4c(-c5cnc(N)nc5)nc(N5CCOCC5)nc43)c(C)c2)CC1`, for which the IC50 was 250 nM in [5] and 26 nM in series [2]. The compound also showed a solubility in series [1] of under 18 µg/mL.
